Laboratory results as given in ChEMBL document CHEMBL1240512, “Discovery of a potent and selective noncovalent linear inhibitor of the hepatitis C virus NS3 protease (BI 201335)” (J Med Chem, 2010).

Tests used:
[1] = Oral bioavailability in rat at 5 mg/kg; assay type: ADME, organism-based; settings: in vivo
Summary of the method: (§1)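 Male Sprague-Dawley rats (275-300 g), fasted overnight with 10% dextrose in water; single oral gavage 5 mg/kg in 0.5% Methocel/0.3% Tween-80 (10 mL/kg). Carotid cannula sampling at 0-8 h; plasma pooled from three rats per time point, solid-phase extracted, LC-MS quantified; noncompartmental analysis. F derived using the 2 mg/kg iv arm.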

[2] = Cmax in rat at 5 mg/kg, po; assay type: ADME, organism-based; set-up: dose 5 mg/kg, route oral; settings: in vivo; summary of the method: as §1
[3] = Volume of distribution at steady state in rat at 2 mg/kg, iv; assay type: ADME, organism-based; set-up: dose 2 mg/kg, route intravenous; settings: in vivo, read-out: Vdss
Summary of the method: (§2)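 Male Sprague-Dawley rats (275-300 g), fasted overnight with 10% dextrose water access, given 2 mg/kg intravenously. Blood drawn via right carotid cannula at 5 min and 0.25-8 h; plasma pooled from three animals per time point, solid-phase extraction, LC-MS measurement; parameters from noncompartmental analysis.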

[4] = Half life in rat at 2 mg/kg, iv; assay type: ADME, organism-based; set-up: dose 2 mg/kg, route intravenous; settings: in vivo; summary of the method: as §2
Hepatitis C virus = assay: Antiviral activity against HCV Con1 by cell based-luciferase reporter gene assay; assay type: functional, organism-based, Hepacivirus hominis
Summary of the method: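 Bicistronic luciferase reporter replicon cells (Con1 genotype 1b NS2-NS5B) exposed to compound for 72 h; luciferase read with Bright-Glo substrate by luminescence. EC50 fitted by nonlinear regression.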

[5] = Inhibition of HCV NS3 protease; set-up: species or system Hepacivirus hominis
Summary of the method: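 Genotype 1b NS3-NS4A (0.5 nM) with 5 μM fluorogenic depsipeptide substrate anthranilyl-DDIVPAbu[C(O)-O]AMY(3-NO2)-TW-OH in 50 mM Tris-HCl pH 8.0, 0.25 M sodium citrate, 0.01% dodecyl maltoside, 1 mM TCEP, 5% DMSO; 60-70 min at 23 °C, stopped with 1 M MES pH 5.8; product fluorescence read; IC50 from percent inhibition by nonlinear fit.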

[6] = Clearance in rat at 2 mg/kg, iv; assay type: ADME, organism-based; set-up: dose 2 mg/kg, route intravenous; settings: in vivo; summary of the method: as §2
[7] = AUC (0 to infinity) in rat at 5 mg/kg, po; assay type: ADME, organism-based; set-up: time infinity, dose 5 mg/kg, route oral; settings: plasma; summary of the method: as §1

Structure (SMILES) | bioavailability [1] [%] | Cmax [2] [nM] | Vd [3] [L/kg] | half-life [4] [h] | EC50 (Hepatitis C virus) [nM] | IC50 [5] [nM] | clearance [6] [mL/min/kg] | AUC(0-inf) [7] [µM·h]
C=C[C@@H]1C[C@]1(NC(=O)[C@@H]1C[C@@H](Oc2cc(-c3csc(NC(C)C)n3)nc3cc(OC)ccc23)CN1C(=O)[C@@H](NC(=O)OC1CCCC1)C(C)(C)C)C(=O)O | 54 | 790 | 3.7 | 2.6 | 45 | 14 | 24 | 2.4
C=C[C@@H]1C[C@]1(NC(=O)[C@@H]1C[C@@H](Oc2cc(-c3csc(NC(C)C)n3)nc3cc(OC)ccc23)CN1C(=O)[C@@H](O)C(C)(C)C)C(=O)O |  |  |  |  |  | 320 |  | 
C=C[C@@H]1C[C@]1(NC(=O)[C@@H]1C[C@@H](Oc2cc(-c3csc(NC(C)C)n3)nc3cc(OC)ccc23)CN1C(=O)[C@@H](NC(=O)OC(C)(C)C)C(C)(C)C)C(=O)O |  |  |  |  |  | 43 |  | 
C=C[C@@H]1C[C@]1(NC(=O)[C@@H]1C[C@@H](Oc2cc(-c3csc(NC(C)C)n3)nc3cc(OC)ccc23)CN1C(=O)[C@@H](NC(=O)OC1CCC1)C(C)(C)C)C(=O)O |  |  |  |  | 110 | 12 |  | 
C=C[C@@H]1C[C@]1(NC(=O)[C@@H]1C[C@@H](Oc2cc(-c3csc(NC(C)C)n3)nc3cc(OC)ccc23)CN1C(=O)[C@@H](NC(=O)OC1CCCCC1)C(C)(C)C)C(=O)O |  |  |  |  | 90 | 18 |  | 
C=C[C@@H]1C[C@]1(NC(=O)[C@@H]1C[C@@H](Oc2cc(-c3csc(NC(C)=O)n3)nc3cc(OC)ccc23)CN1C(=O)[C@@H](NC(=O)OC1CCCC1)C(C)(C)C)C(=O)O |  |  |  |  | 34 | 5 |  | 
C=C[C@@H]1C[C@]1(NC(=O)[C@@H]1C[C@@H](Oc2cc(-c3csc(NC(=O)CC(C)(C)C)n3)nc3cc(OC)ccc23)CN1C(=O)[C@@H](NC(=O)OC1CCCC1)C(C)(C)C)C(=O)O | 39 | 1100 | 0.83 | 1.2 | 68 | 17 | 14 | 2.8
C=C[C@@H]1C[C@]1(NC(=O)[C@@H]1C[C@@H](Oc2cc(-c3csc(NC(C)C)n3)nc3c(C)c(OC)ccc23)CN1C(=O)[C@@H](NC(=O)OC1CCCC1)C(C)(C)C)C(=O)O |  |  |  |  | 40 | 15 |  | 
C=C[C@@H]1C[C@]1(NC(=O)[C@@H]1C[C@@H](Oc2cc(-c3csc(NC(C)=O)n3)nc3c(C)c(OC)ccc23)CN1C(=O)[C@@H](NC(=O)OC1CCCC1)C(C)(C)C)C(=O)O |  |  |  |  | 19 | 8 |  | 
C=C[C@@H]1C[C@]1(NC(=O)[C@@H]1C[C@@H](Oc2cc(-c3csc(NC(=O)CC)n3)nc3c(C)c(OC)ccc23)CN1C(=O)[C@@H](NC(=O)OC1CCCC1)C(C)(C)C)C(=O)O | 56 | 820 | 1.8 | 1.7 | 17 | 10 | 15 | 3.5
C=C[C@@H]1C[C@]1(NC(=O)[C@@H]1C[C@@H](Oc2cc(-c3csc(NC(=O)CC)n3)nc3c(F)c(OC)ccc23)CN1C(=O)[C@@H](NC(=O)OC1CCCC1)C(C)(C)C)C(=O)O |  |  |  |  | 36 | 7 |  | 
C=C[C@@H]1C[C@]1(NC(=O)[C@@H]1C[C@@H](Oc2cc(-c3csc(NC(=O)CC)n3)nc3c(Cl)c(OC)ccc23)CN1C(=O)[C@@H](NC(=O)OC1CCCC1)C(C)(C)C)C(=O)O |  |  |  |  | 11 | 7 |  | 
C=C[C@@H]1C[C@]1(NC(=O)[C@@H]1C[C@@H](Oc2cc(-c3csc(NC(=O)CC)n3)nc3c(Br)c(OC)ccc23)CN1C(=O)[C@@H](NC(=O)OC1CCCC1)C(C)(C)C)C(=O)O |  |  |  |  | 5 | 7 |  | 
C=C[C@@H]1C[C@]1(NC(=O)[C@@H]1C[C@@H](Oc2cc(-c3csc(NC(=O)OC)n3)nc3c(Br)c(OC)ccc23)CN1C(=O)[C@@H](NC(=O)OC1CCCC1)C(C)(C)C)C(=O)O |  |  |  |  | 3 | 6 |  | 
C=C[C@@H]1C[C@]1(NC(=O)[C@@H]1C[C@@H](Oc2cc(-c3csc(NC(=O)OC(C)C)n3)nc3c(Br)c(OC)ccc23)CN1C(=O)[C@@H](NC(=O)OC1CCCC1)C(C)(C)C)C(=O)O |  |  |  |  | 6 | 6 |  | 
C=C[C@@H]1C[C@]1(NC(=O)[C@@H]1C[C@@H](Oc2cc(-c3ccccc3)nc3cc(OC)ccc23)CN1C(=O)[C@@H](NC(=O)OC1CCCC1)C(C)(C)C)C(=O)O |  |  |  |  | 550 | 14 |  | 
COc1ccc2c(O[C@@H]3C[C@H]4C(=O)N[C@]5(C(=O)O)C[C@H]5/C=C\CCCCC[C@H](NC(=O)OC5CCCC5)C(=O)N4C3)cc(-c3csc(NC(C)C)n3)nc2c1 [CILUPREVIR] |  |  |  |  | 2 | 3 |  | 
C=C[C@@H]1C[C@]1(NC(=O)[C@@H]1C[C@@H](Oc2cc(-c3csc(NC(=O)C(C)C)n3)nc3c(Br)c(OC)ccc23)CN1C(=O)[C@@H](NC(=O)OC1CCCC1)C(C)(C)C)C(=O)O [FALDAPREVIR] |  |  |  |  | 3 | 3 |  | 
